In ChEMBL document CHEMBL1135419, “Molecular docking and high-throughput screening for novel inhibitors of protein tyrosine phosphatase-1B” (J Med Chem, 2002):

biological target: T1, Tyrosine-protein phosphatase non-receptor type 1 (Homo sapiens, UniProt P18031); assay: Inhibition of human Protein-tyrosine phosphatase 1B (PTP1B) dephosphorylation of insulin receptor peptide
T1 sequence (P18031 whole entry): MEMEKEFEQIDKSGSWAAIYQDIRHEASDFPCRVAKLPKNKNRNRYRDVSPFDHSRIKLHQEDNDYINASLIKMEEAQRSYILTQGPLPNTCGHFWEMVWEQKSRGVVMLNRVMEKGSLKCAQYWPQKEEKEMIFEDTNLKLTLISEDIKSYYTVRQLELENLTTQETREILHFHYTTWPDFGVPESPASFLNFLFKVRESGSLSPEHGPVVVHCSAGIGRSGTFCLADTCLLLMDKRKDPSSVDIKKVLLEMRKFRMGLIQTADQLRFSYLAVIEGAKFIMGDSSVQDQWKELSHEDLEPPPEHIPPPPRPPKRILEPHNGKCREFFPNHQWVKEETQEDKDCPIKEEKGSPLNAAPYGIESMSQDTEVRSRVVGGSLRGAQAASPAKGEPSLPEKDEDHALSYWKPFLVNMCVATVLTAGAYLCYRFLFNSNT
In short: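 Human recombinant PTP1B (residues 1-322) with 50 µM phosphopeptide substrate, room temperature, stopped with malachite green reagent, absorbance read at 620 nm. Docking-set assay: 1 nM enzyme in 25 mM HEPES pH 7.4, 125 mM NaCl, 1 mM EDTA, 10% glycerol, 10 mM DTT, no albumin, 10 min, DMSO below 10%, triplicates. HTS assay: 0.9 nM enzyme, pH 7.0, 0.03% BSA, 60 min.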

Going from `O=C(O)c1ccc(/C=C2/SC(=S)N(Cc3ccccc3)C2=O)cc1` to `O=C(O)c1ccc(N2C(=O)/C(=C\C=C\c3ccccc3)SC2=S)cc1`, the IC50 falls from 21.6 µM to 4.4 µM (4.9-fold).

First: CC1=NN(c2cccc(Cl)c2)C(=O)/C1=C\c1ccc(-c2ccc(C(=O)O)c(Cl)c2)o1
Second: O=C(O)c1ccc(-c2ccc(/C=C3/S/C(=N\c4ccccc4)N(c4ccccc4)C3=O)o2)cc1O
The IC50 of the first is 2.1-fold higher: 19.3 µM for the first, 9 µM for the second.

Going from `O=C1NC(=O)C(=Cc2ccc(Sc3nc4ccc([N+](=O)[O-])cc4s3)c([N+](=O)[O-])c2)C(=O)N1` to `COC(=O)c1ccc2nc(NC(=O)COC(=O)c3ccc(Br)o3)sc2c1`, the IC50 rises from 4.1 µM to 34.4 µM (8.4-fold). The first is the more potent here.

First: CSc1[nH]nc(NC(=O)c2ccc(Cl)c(Cl)c2)c1S(=O)(=O)c1ccc(Cl)cc1
Second: O=C(Nc1ccccc1)Nc1cc(-c2ccc(Cl)cc2)nn1-c1ccccc1
The IC50 of the first is 5.3-fold higher: 63.9 µM for the first, 12 µM for the second.

Compared with `CCOc1cc(/C=C2/N=C(c3ccc4c(c3)OCO4)OC2=O)cc(Cl)c1OC(C)=O`, `O=C(Nc1ccc(O)cc1)/C(=C/c1c[nH]c2ccccc12)NC(=O)c1ccccc1` is 1.6-fold lower in IC50: 35 µM for the first, 21.5 µM for the second. The second is the more potent here.

`Oc1cccc(-c2nc(-c3ccc(-c4ccccc4)cc3)c(-c3ccc(-c4ccccc4)cc3)[nH]2)c1` showed an IC50 of 8.6 µM.
